Experimental data published in ChEMBL document CHEMBL2331406, “In vitro activity of scorpiand-like azamacrocycle derivatives in promastigotes and intracellular amastigotes of Leishmania infantum and Leishmania braziliensis” (Eur J Med Chem, 2013).
Activity calls are given as the source filed them. No cut-off for these calls is given here.

Experiments:
Leishmania braziliensis [1] = assay: Antileishmanial activity against promastigote form of Leishmania braziliensis MHOM/BR/1975/M2904 assessed as change in succinate metabolite production at IC25 concentration after 96 hrs by H1-NMR analysis; type: functional, MHOM/BR/75/M2904
Outline: (§1)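 Promastigote cultures, initial 5 × 10^5 cells/mL, given the IC25 of compound; controls left untreated. Incubated 96 h at 28 °C, then centrifuged at 400g for 10 min. Excreted metabolites in the medium identified by 1H NMR spectra and compared with untreated control.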

[2] = Ratio of compound selectivity index to glucantime selectivity index for amastigote form of Leishmania braziliensis MHOM/BR/1975/M2904 infected in J774.2 cells over mouse J774.2 cells
Outline: (§2)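 J774.2 macrophages in MEM + 2 mM glutamine + 20% inactivated FCS were infected with stationary-phase promastigotes (10:1) for 24 h at 37 °C, 5% CO2. After washing, compounds were added at […] for 72 h. Amastigote reduction was scored in methanol-fixed, Giemsa-stained preparations; IC50 by regression; triplicates. SI = J774.2 IC50 (72 h flow cytometry)/amastigote IC50; ratio is versus Glucantime SI.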

Leishmania infantum [3] = assay: Antileishmanial activity against promastigote form of Leishmania infantum MCAN/ES/2001/UCM-10 infected in J774.2 cells assessed as inhibition of number of amastigotes per host cell at IC25 concentration incubated for 12 hrs followed by compound washout measured after 48 hrs by microscopic analysis; type: functional
Outline: (§3)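 J774.2 cells seeded at 1 × 10^4 cells/well on coverslips and cultured 2 days. Infected with promastigotes at 10:1 with drug at IC25 added immediately, for 12 h at 37 °C in 5% CO2. Parasites and drug washed out, then grown 10 days with washing and fresh medium every 48 h. On methanol-fixed, Giemsa-stained slides, % infected cells and amastigotes per infected cell scored from more than 200 host cells. Three determinations.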

Leishmania infantum [4] = assay: Antileishmanial activity against promastigote form of Leishmania infantum MCAN/ES/2001/UCM-10 assessed as change in succinate metabolite production at IC25 concentration after 96 hrs by H1-NMR analysis; type: functional; outline: as §1
Leishmania infantum [5] = assay: Antileishmanial activity against promastigote form of Leishmania infantum MCAN/ES/2001/UCM-10 assessed as change in lactate metabolite production at IC25 concentration after 96 hrs by H1-NMR analysis; type: functional; outline: as §1
Leishmania braziliensis [6] = assay: Antileishmanial activity against promastigote form of Leishmania braziliensis MHOM/BR/1975/M2904 assessed as change in acetate metabolite production at IC25 concentration after 96 hrs by H1-NMR analysis; type: functional, MHOM/BR/75/M2904; outline: as §1
[7] = Selectivity index, ratio of IC50 for mouse J774.2 cells to IC50 for axenic amastigote form of Leishmania braziliensis MHOM/BR/1975/M2904; type: toxicity; conditions: J774.2 cells, read-out: Ratio IC50
Outline: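 Axenic amastigotes obtained by 3-day promastigote transformation in supplemented M199 + 10% heat-inactivated FCS, pH 5.4, 37 °C. […] Host toxicity: J774.2, 72 h, PI/FDA flow cytometry. SI = macrophage IC50/axenic amastigote IC50; ratio is compound SI over Glucantime SI.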

[8] = Selectivity index, ratio of IC50 for mouse J774.2 cells to IC50 for amastigote form of Leishmania infantum MCAN/ES/2001/UCM-10 infected in J774.2 cells; type: toxicity, cell-based; conditions: J774.2 cells, read-out: Ratio IC50; outline: as §2
Leishmania braziliensis [9] = assay: Antileishmanial activity against promastigote form of Leishmania braziliensis MHOM/BR/1975/M2904 assessed as change in alanine metabolite production at IC25 concentration after 96 hrs by H1-NMR analysis; type: functional, MHOM/BR/75/M2904; outline: as §1
[10] = Selectivity index, ratio of IC50 for mouse J774.2 cells to IC50 for amastigote form of Leishmania braziliensis MHOM/BR/1975/M2904 infected in J774.2 cells; type: toxicity, cell-based; conditions: J774.2 cells, read-out: Ratio IC50; outline: as §2
Leishmania infantum [11] = assay: Antileishmanial activity against promastigote form of Leishmania infantum MCAN/ES/2001/UCM-10 infected in J774.2 cells assessed as inhibition of infection in host cells at IC25 concentration incubated for 12 hrs followed by compound washout measured after 48 hrs by microscopic analysis; type: functional; outline: as §3
Leishmania infantum [12] = assay: Antileishmanial activity against amastigote form of Leishmania infantum MCAN/ES/2001/UCM-10 infected in J774.2 cells after 72 hrs by haemocytometric analysis; type: functional, organism-based; conditions: Leishmania infantum, MCAN/ES/2001/UCM-10, J774.2, 72 h
Outline: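 J774.2 macrophages grown in MEM with 2 mM glutamine and 20% inactivated FCS at 37 °C in 5% CO2. Infected with stationary-phase promastigotes at 10:1 for 24 h, then washed free of non-phagocytosed parasites. Compounds at 1, 10, 25, 50 and 100 for 72 h. Amastigotes counted on methanol-fixed, Giemsa-stained preparations and % reduction taken vs untreated. IC50 by linear regression of Kc values; three separate determinations.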

[13] = Selectivity index, ratio of IC50 for mouse J774.2 cells to IC50 for promastigote form of Leishmania braziliensis MHOM/BR/1975/M2904; type: toxicity; conditions: J774.2 cells, read-out: Ratio IC50
Leishmania braziliensis [14] = assay: Antileishmanial activity against promastigote form of Leishmania braziliensis MHOM/BR/1975/M2904 assessed as cytoplasmic alterations at IC25 concentration after 96 hrs by MET microscopic analysis; type: functional; conditions: MHOM/BR/75/M2904
Outline: (§4)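 Promastigotes at 5 × 10^5 cells/mL in MTL medium with compound at IC25 for 96 h. Ultrastructure examined by transmission electron microscopy against untreated control parasites.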

[15] = Ratio of compound selectivity index to glucantime selectivity index for promastigote form of Leishmania braziliensis MHOM/BR/1975/M2904 over mouse J774.2 cells
Leishmania braziliensis [16] = assay: Antileishmanial activity against axenic amastigote form of Leishmania braziliensis MHOM/BR/1975/M2904 after 72 hrs by haemocytometric analysis; type: functional, MHOM/BR/75/M2904; conditions: Leishmania braziliensis, MHOM/BR/75/M2904, 72 h
Outline: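 Axenic amastigotes made by culturing promastigotes 3 days at 37 °C in M199 with 10% heat-inactivated FCS plus organic acids, amino acids, sucrose, bicarbonate, MES, haemin and gentamicin, pH 5.4. Compound effect counted in a Neubauer haemocytometer chamber. IC50 by linear regression of Kc values at 1, 10, 25, 50 and 100.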

Leishmania infantum [17] = assay: Antileishmanial activity against promastigote form of Leishmania infantum MCAN/ES/2001/UCM-10 assessed as ethanol metabolite production at IC25 concentration after 96 hrs by H1-NMR analysis; type: functional; outline: as §1
Leishmania braziliensis [18] = assay: Antileishmanial activity against promastigote form of Leishmania braziliensis MHOM/BR/1975/M2904 assessed as mortality at IC25 concentration after 96 hrs by MET microscopic analysis; type: functional; conditions: MHOM/BR/75/M2904; outline: as §4
Leishmania braziliensis [19] = assay: Antileishmanial activity against promastigote form of Leishmania braziliensis MHOM/BR/1975/M2904 assessed as ethanol metabolite production at IC25 concentration after 96 hrs by H1-NMR analysis; type: functional, MHOM/BR/75/M2904; outline: as §1
[20] = Inhibition of promastigote form Leishmania infantum MCAN/ES/2001/UCM-10 Fe-SOD by NBT reduction assay
Outline: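 Promastigotes sonicated in STE buffer (pH 7.8). The 35–85% ammonium sulphate fraction was desalted into 20 mM potassium phosphate/1 mM EDTA, pH 7.8, and protein was measured by Bradford. Fe-SOD activity was read spectrophotometrically as inhibition of NBT reduction by superoxide (Beyer–Fridovich); one unit gives 50% inhibition of the rate. Compounds tested at […]; IC50 by linear regression; three determinations, Newman–Keuls test.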

| IC50 (Leishmania infantum [12]) [µM] | IC50 (Leishmania braziliensis [16]) [µM] | IC50 [20] [µM] | SMILES | Activity (Leishmania braziliensis [1]) [%] | Ratio [2] | inhibition (INH) (Leishmania infantum [3]) [%] | Activity (Leishmania infantum [4]) [%] | Activity (Leishmania infantum [5]) [%] | Activity (Leishmania braziliensis [6]) [%] | selectivity ratio [7] | selectivity ratio [8] | Activity (Leishmania braziliensis [9]) [%] | selectivity ratio [10] | inhibition (INH) (Leishmania infantum [11]) [%] | selectivity ratio [13] | Activity (Leishmania braziliensis [14]) | Ratio [15] | Activity (Leishmania infantum [17]) [%] | Activity (Leishmania braziliensis [18]) | Activity (Leishmania braziliensis [19]) [%] |
| --- | --- | --- | --- | --- | --- | --- | --- | --- | --- | --- | --- | --- | --- | --- | --- | --- | --- | --- | --- | --- |
| 19.6 | 16 | 16.1 | Cl.c1ccc(CNCCN2CCNCc3cccc(n3)CNCC2)nc1 | -78 | 30 | 67 | -59 | 13 | -46 | 15.9 | 13 | 8 | 24.4 | 77 | 22.5 | Active | 37 | 10 | Active | -71 |
| 6.3 | 23.9 | 5.7 | Cl.c1cncc(CNCCN2CCNCc3cccc(n3)CNCC2)c1 | -47 | 57 | 77 | -36 | -38 | -13 | 19.6 | 74.3 | 10 | 45.4 | 84 | 20.3 | Active | 34 | 28 | Active | -59 |
| 17.4 | 24.9 | 17.6 | Cl.c1cc2nc(c1)CNCCN(CCNCc1cccc3ccccc13)CCNC2 | 2 | 27 | 71 | -3 | -44 | 8 | 14.7 | 21 | 0 | 22 | 74 | 29.7 | Active | 49 | 110 | Active | -6 |
| 25.6 | 16 | 6.5 | Br.NCCN1CCNCc2cccc(n2)CNCC1 | 22 | 29 |  |  |  | 18 | 14.5 | 9 | 5 | 23.2 |  | 19.6 | Active | 30 |  | Active | 6 |
